The values that follow come from ChEMBL document CHEMBL2069207, “Polyhydroxylated steroidal glycosides from Paris polyphylla” (J Nat Prod, 2012).

One may read the IC50 as the point on the concentration scale where inhibition reaches its midpoint. A higher IC50 goes with weaker potency.

The structures appear in SMILES notation. Activity calls are given as the source filed them. The rule behind the calls is not given here.

For one assay, the system named is CCRF-CEM. Nature of the assay: Cytotoxicity against human CCRF-CEM cells by XTT assay. The assay is classed as functional, cell-based. Put shortly: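 CCRF-CEM human leukemia cells were exposed to 0.001 to 100 μM to build dose–response curves, read by XTT proliferation assay. IC50 was taken from the curves. Only agents giving at least 80% inhibition in a 100 μM screen were taken forward. An equivalent DMSO concentration was the negative control and viability reference, and doxorubicin was the positive control.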
Turning to `C[C@H](CCC1(O)OC2CC3C4CC=C5C[C@@H](O[C@@H]6O[C@H](CO)C(O[C@@H]7O[C@@H](CO)[C@H](O)[C@H]7O)[C@@H](O)[C@H]6O[C@@H]6O[C@@H](C)[C@H](O)[C@@H](O)[C@H]6O)CC[C@]5(C)C4CC[C@]3(C)C2[C@@H]1C)CO[C@@H]1O[C@H](CO)[C@@H](O)[C@H](O)[C@H]1O` (some centres not stated) [PARISAPONIN I], the IC50 came to 1230 nM. As to `C[C@H](CC[C@@]1(O)O[C@H]2C[C@H]3[C@@H]4CC=C5C[C@@H](O[C@@H]6O[C@H](CO)[C@@H](O)[C@H](O[C@@H]7O[C@H](CO)[C@@H](O)[C@H](O)[C@H]7O)[C@H]6O[C@@H]6O[C@@H](C)[C@H](O)[C@@H](O)[C@H]6O)CC[C@]5(C)[C@H]4CC[C@]3(C)[C@H]2[C@@H]1C)CO[C@@H]1O[C@H](CO)[C@@H](O)[C@H](O)[C@H]1O`, the IC50 came to 1770 nM. Compound `C[C@H](CC[C@@]1(O)O[C@H]2C[C@H]3[C@@H]4CC=C5C[C@@H](O[C@@H]6O[C@H](CO)[C@@H](O[C@@H]7O[C@@H](C)[C@H](O[C@@H]8O[C@@H](C)[C@H](O)[C@@H](O)[C@H]8O)[C@@H](O)[C@H]7O)[C@H](O)[C@H]6O[C@@H]6O[C@@H](C)[C@H](O)[C@@H](O)[C@H]6O)CC[C@]5(C)[C@H]4CC[C@]3(C)[C@H]2[C@@H]1C)CO[C@@H]1O[C@H](CO)[C@@H](O)[C@H](O)[C@H]1O` [DICHOTOMIN] yielded an IC50 of 590 nM. In turn, `COc1cccc2c1C(=O)c1c(O)c3c(c(O)c1C2=O)C[C@@](O)(C(=O)CO)C[C@@H]3O[C@H]1C[C@H](N)[C@H](O)[C@H](C)O1` [DOXORUBICIN] had an IC50 of 2140 nM. Turning to `C[C@H](CC[C@@]1(O)O[C@H]2C[C@H]3[C@@H]4CC=C5C[C@@H](O[C@@H]6O[C@H](CO)[C@@H](O[C@@H]7O[C@@H](CO)[C@H](O)[C@H]7O)[C@H](O)[C@H]6O[C@@H]6O[C@@H](C)[C@H](O)[C@@H](O)[C@H]6O)CC[C@]5(C)[C@H]4CC[C@]3(C)[C@@]2(O)[C@@H]1C)CO[C@@H]1O[C@H](CO)[C@@H](O)[C@H](O)[C@H]1O` [PARISYUNNANOSIDE A], the IC50 amounted to 6680 nM. With `CC1=C(CC[C@@H](C)CO[C@@H]2O[C@H](CO)[C@@H](O)[C@H](O)[C@H]2O)O[C@H]2C[C@H]3[C@@H]4CC=C5C[C@@H](O[C@@H]6O[C@H](CO)[C@@H](O[C@@H]7O[C@@H](C)[C@H](O[C@@H]8O[C@@H](C)[C@H](O)[C@@H](O)[C@H]8O)[C@@H](O)[C@H]7O)[C@H](O)[C@H]6O[C@@H]6O[C@@H](C)[C@H](O)[C@@H](O)[C@H]6O)CC[C@]5(C)[C@H]4CC[C@]3(C)[C@@H]12`, it took 6520 nM to reach half-maximal inhibition (IC50).

In the next assay the test system is CCRF-CEM. Put plainly: Cytotoxicity against human CCRF-CEM cells at 100 uM by XTT assay. Type of assay: functional, cell-based. A digest of the protocol:
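Human CCRF-CEM leukemia cells; single fixed concentration of 100 μM. Proliferation inhibition was read by XTT assay and expressed as inhibition rate. Viability was referenced to an equivalent DMSO concentration as negative control. Doxorubicin served as positive control.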
For the compound `CC1=CO[C@@]2(O[C@H]3C[C@H]4[C@@H]5CC=C6C[C@@H](O)C[C@@H](O[C@@H]7O[C@H](CO)[C@@H](O)[C@H](O[C@@H]8OC[C@@H](O)[C@H](O)[C@H]8O)[C@H]7O[C@@H]7O[C@@H](C)[C@H](O)[C@@H](O)[C@H]7O)[C@]6(C)[C@H]5CC[C@]4(C)[C@H]3[C@@H]2CO[C@@H]2O[C@H](CO)[C@H](O)[C@H](O)[C@H]2O)[C@@H](O)[C@H]1O[C@@H]1O[C@H](C)[C@H](O)[C@H](O)[C@H]1O`, the result was inactive. Same read-out and setting: for `CC1=CO[C@@]2(O[C@H]3C[C@H]4[C@@H]5CC=C6C[C@@H](O)C[C@@H](O[C@@H]7O[C@H](CO)[C@@H](O)[C@H](O[C@@H]8OC[C@@H](O)[C@H](O)[C@H]8O)[C@H]7O[C@@H]7O[C@@H](C)[C@H](O)[C@@H](O)[C@H]7O)[C@]6(C)[C@H]5CC[C@]4(C)[C@H]3[C@@H]2CO)[C@@H](O)[C@H]1O[C@@H]1O[C@H](C)[C@H](O)[C@H](O)[C@H]1O` the value was “inactive”; for `CC(C)(O)CC[C@@H](O)[C@](C)(O)[C@H]1CC[C@@]2(O)C3=CC(=O)[C@@H]4C[C@@H](O)[C@@H](O)C[C@]4(C)[C@H]3CC[C@]12C`, “inactive”. With `CC(C)(O)C(O)CC[C@](C)(O)[C@H]1CC[C@@]2(O)C3=CC(=O)[C@@H]4C[C@@H](O)[C@@H](O)C[C@]4(C)[C@H]3CC[C@]12C` (some centres not stated), the result was inactive. In the case of `C[C@@H]1O[C@@H](O[C@H]2[C@H](O[C@@H]3C[C@H](O)CC4=CC[C@H]5[C@@H]6C[C@@H]7O[C@@]8(OC[C@H](C)[C@H](O[C@@H]9O[C@H](C)[C@H](O)[C@H](O)[C@H]9O)[C@@H]8O)[C@@H](CO)[C@@H]7[C@@]6(C)CC[C@@H]5[C@]43C)O[C@H](CO)[C@@H](O)[C@@H]2O[C@@H]2OC[C@@H](O)[C@H](O)[C@H]2O)[C@H](O)[C@H](O)[C@H]1O`, the outcome was inactive. Same read-out and setting: for `C=C1CO[C@@]2(O[C@H]3C[C@H]4[C@@H]5CC=C6C[C@@H](O)C[C@@H](O[C@@H]7O[C@H](CO)[C@@H](O)[C@H](O[C@@H]8OC[C@@H](O)[C@H](O)[C@H]8O)[C@H]7O[C@@H]7O[C@@H](C)[C@H](O)[C@@H](O)[C@H]7O)[C@]6(C)[C@H]5CC[C@]4(C)[C@H]3[C@@H]2CO[C@@H]2O[C@H](CO)[C@H](O)[C@H](O)[C@H]2O)[C@@H](O)[C@H]1O[C@@H]1O[C@H](C)[C@H](O)[C@H](O)[C@H]1O` the value was “inactive”.
